Laboratory results taken from ChEMBL document CHEMBL1121461, “Synthesis and diuretic profile of 3-(3-amino-1,2,4-oxadiazol-5-yl)-5-chloro-2,6-pyrazinediamine, an amiloride-type diuretic” (J Med Chem, 1980).
Values joined by “and” are separate entries in the source; they are usually repeats but may differ in a detail not shown here. Equal entries are not always repeated.

Legend:
Rattus norvegicus [1] = experiment: Compound was tested for diuretic activity against peroral dose of 25 mg/kg in rat; type: ADME, organism-based, Urine; design: dose 25 mg/kg, route oral; conditions: in vivo, po
Outline: (§1)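 Rats, four per group (eight in one case), given oral 50 mL/kg 0.2% NaCl load together with test agent by mouth; placed in metabolism cages, urine collected 3 h. Urine volume expressed as % of load; total Na+ and K+ (mequiv × 100) in the 3-h sample by flame photometry. Vehicle controls run alongside; significance p < 0.05, p < 0.01.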

Rattus norvegicus [2] = experiment: Compound was tested for diuretic activity against peroral dose of 100 mg/kg in rat; type: ADME, organism-based, Urine; design: dose 100 mg/kg, route oral; conditions: in vivo, po; outline: as §1
[3] = Compound was tested for diuretic activity in potassium content of the 3-h sample was measured by flame photometry; type: ADME, Urine; outline: as §1
Rattus norvegicus [4] = species on record: Rattus norvegicus; experiment: Compound was tested for diuretic activity in sodium content of the 3-h sample was measured by flame photometry in rat; type: ADME, organism-based, Urine; design: unit not given beside the values; conditions: in vivo; outline: as §1
Canis familiaris [5] = species on record: Canis familiaris; experiment: Compound was tested for diuretic activity in urine volume in dog; type: ADME, organism-based, Canis lupus familiaris; conditions: in vivo
Outline: (§2)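 Six normotensive trained dogs (10.2-17.9 kg; five for 10 mg/kg runs), oral dosing at 5 or 10 mg/kg, each preceded by placebo control test. Normal saline 100 mL given subcutaneously right after dosing. Bladder emptied by catheter at onset and 2, 4, 6 h; kept in metabolism cages; total urine volume recorded, Na+ and K+ of aliquot by flame photometry.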

Rattus norvegicus [6] = experiment: Compound was tested for diuretic activity against peroral dose of 5 mg/kg in rat; type: ADME, organism-based, Urine; design: dose 5 mg/kg, route oral; conditions: in vivo, po; outline: as §1
Rattus norvegicus [7] = species on record: Rattus norvegicus; experiment: Compound was tested for diuretic activity in potassium content of the 3-h sample was measured by flame photometry in rat; type: ADME, organism-based, Urine; conditions: in vivo
Outline: (§3)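 Rats, four per dose group, given oral 0.2% NaCl load (50 mL/kg) together with test agent orally; placed in metabolism cages, urine collected 3 h. Na+ and K+ content of the 3-h sample by flame photometry; output as % of load and total mequiv × 100, compared against concurrent controls.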

Canis familiaris [8] = species on record: Canis familiaris; experiment: Compound was tested for diuretic activity urine volume in dog; type: ADME, organism-based, Canis lupus familiaris; conditions: in vivo; outline: as §2
Rattus norvegicus [9] = experiment: Compound was tested for diuretic activity against peroral dose of 50 mg/kg in rat; type: ADME, organism-based, Urine; design: dose 50 mg/kg, route oral; conditions: in vivo, po; outline: as §1
Rattus norvegicus [10] = experiment: Compound was tested for diuretic activity against peroral dose of 10 mg/kg in rat; type: ADME, organism-based, Urine; design: dose 10 mg/kg, route oral; conditions: in vivo, po; outline: as §3
[11] = Compound was tested for diuretic activity in sodium content of the 3-h sample was measured by flame photometry; type: ADME, Urine; design: unit not given beside the values; outline: as §1
Canis familiaris [12] = experiment: Compound was tested for diuretic activity in urine volume in dogs at a dose of 5 mg/kg; type: ADME, organism-based, Canis lupus familiaris; design: dose 5 mg/kg; conditions: dog, in vivo
Outline: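 Six normotensive trained dogs (10.2-17.9 kg), each given a placebo control test before each run. Oral dosing, then 100 mL normal saline injected subcutaneously. Bladder emptied by catheter at onset and 2, 4, 6 h after dosing; dogs in metabolism cages. Total urine volume recorded; Na+ and K+ of an aliquot by flame photometry.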

SMILES	Load (Rattus norvegicus [1]) [%]	Load (Rattus norvegicus [2]) [%]	Diuretic activity [3]	Diuretic activity (Rattus norvegicus [4])	urine vol (Canis familiaris [5]) [%]	Load (Rattus norvegicus [6]) [%]	Diuretic activity (Rattus norvegicus [7])	urine vol (Canis familiaris [8]) [%]	Load (Rattus norvegicus [9])	Load (Rattus norvegicus [10])	Diuretic activity [11]	Load (Canis familiaris [12])
Cl.N=C(N)NC(=O)c1nc(Cl)c(N)nc1N.O.O [AMILORIDE HYDROCHLORIDE]	82.1	59.7	1.1 and 1.4 and 1.7	38 [middle of 4 runs]	91.2	94	1.5 and 1.7 and 1.6 and 1.1	88.2	64.9% and 76.2%	96.8%	33.6 and 24.9 and 27.9 and 32.9	–
Nc1noc(-c2nc(Cl)c(N)nc2N)n1	93.3	100.4	–	24.7 and 33.8 and 42.7 and 41.6	–	81.1	1.1 and 2 and 1.8 and 1.9 and 2.1	–	103% and 83.9%	88.8% and 96.9%	23.5 and 21.2 and 40	91% and 76.8%
